Laboratory results taken from ChEMBL document CHEMBL1128444 (J Med Chem, 1995).

Key:
[1] = target: T1, Sodium-dependent dopamine transporter (Rattus norvegicus, UniProt P23977); assay: Binding affinity at the Dopamine transporter in rat striata by inhibition of 0.5 nM [3H]WIN-35428 binding
[2] = target: T2, Norepinephrine transporter (Rattus norvegicus, UniProt Q9WTR4); assay: Inhibition of [3H]NE uptake by rat frontal cortex Norepinephrine transporter; format: tissue-based
Outline: (§1)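 Rat frontal cortex synaptosomes were used at 10 mg/mL tissue with 5 nM final [3H]norepinephrine and 10 μM pargyline in Krebs phosphate buffer, pH 7.4. Incubation was 3 min at 30 °C, followed by filtration and scintillation counting. Nonspecific uptake was defined with 1 μM desipramine. Three or four experiments were run in triplicate, and Ki was derived by Cheng–Prusoff.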

[3] = target: T2, Norepinephrine transporter; assay: Binding affinity at the Norepinephrine transporter in rat frontal cortex by inhibition of 0.5 nM [3H]nisoxetine binding; format: tissue-based
[4] = target: T3, Sodium-dependent serotonin transporter (Rattus norvegicus, UniProt P31652); assay: Binding affinity at the Serotonin transporter in rat midbrain by inhibition of 0.5 nM [3H]-paroxetine binding; format: tissue-based
T3 sequence (P31652 whole entry): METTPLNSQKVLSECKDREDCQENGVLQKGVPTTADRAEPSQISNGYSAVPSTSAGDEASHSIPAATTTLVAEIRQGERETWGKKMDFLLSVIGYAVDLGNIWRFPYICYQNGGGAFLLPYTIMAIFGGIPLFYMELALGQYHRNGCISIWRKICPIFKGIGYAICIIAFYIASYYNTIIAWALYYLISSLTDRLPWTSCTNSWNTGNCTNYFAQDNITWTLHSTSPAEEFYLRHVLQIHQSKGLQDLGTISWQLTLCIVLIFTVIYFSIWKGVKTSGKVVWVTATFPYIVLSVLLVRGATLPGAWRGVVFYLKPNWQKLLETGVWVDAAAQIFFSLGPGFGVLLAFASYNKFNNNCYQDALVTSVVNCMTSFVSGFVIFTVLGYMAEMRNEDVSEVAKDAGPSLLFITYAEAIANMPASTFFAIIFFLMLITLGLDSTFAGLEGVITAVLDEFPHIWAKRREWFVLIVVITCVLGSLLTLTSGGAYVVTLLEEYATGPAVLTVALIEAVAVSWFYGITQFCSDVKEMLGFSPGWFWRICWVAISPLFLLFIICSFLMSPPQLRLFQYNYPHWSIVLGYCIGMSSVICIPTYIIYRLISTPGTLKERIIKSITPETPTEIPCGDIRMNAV

[5] = target: Monoamine transporters; Norepininephrine & dopamine (Rattus norvegicus) (UniProt P23977+Q9WTR4); assay: Ratio of IC50 value against NE to that of DA transporters; format: protein assay
Outline: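 Competition binding against 0.5 nM [3H]WIN 35,428 (DA transporter) or 0.5 nM [3H]nisoxetine (NE transporter). The IC50 is the mean ± standard error of three or four experiments, each run in triplicate. Selectivity ratios are NE/DA or 5-HT/DA quotients of the IC50 values.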

[6] = target: T4, Monoamine transporters; serotonin & dopamine (Rattus norvegicus) (UniProt P31652+P23977); assay: Ratio of IC50 value against Serotonin transporter to that of dopamine transporter; format: protein assay
T4 sequence (P23977 whole entry, looked up): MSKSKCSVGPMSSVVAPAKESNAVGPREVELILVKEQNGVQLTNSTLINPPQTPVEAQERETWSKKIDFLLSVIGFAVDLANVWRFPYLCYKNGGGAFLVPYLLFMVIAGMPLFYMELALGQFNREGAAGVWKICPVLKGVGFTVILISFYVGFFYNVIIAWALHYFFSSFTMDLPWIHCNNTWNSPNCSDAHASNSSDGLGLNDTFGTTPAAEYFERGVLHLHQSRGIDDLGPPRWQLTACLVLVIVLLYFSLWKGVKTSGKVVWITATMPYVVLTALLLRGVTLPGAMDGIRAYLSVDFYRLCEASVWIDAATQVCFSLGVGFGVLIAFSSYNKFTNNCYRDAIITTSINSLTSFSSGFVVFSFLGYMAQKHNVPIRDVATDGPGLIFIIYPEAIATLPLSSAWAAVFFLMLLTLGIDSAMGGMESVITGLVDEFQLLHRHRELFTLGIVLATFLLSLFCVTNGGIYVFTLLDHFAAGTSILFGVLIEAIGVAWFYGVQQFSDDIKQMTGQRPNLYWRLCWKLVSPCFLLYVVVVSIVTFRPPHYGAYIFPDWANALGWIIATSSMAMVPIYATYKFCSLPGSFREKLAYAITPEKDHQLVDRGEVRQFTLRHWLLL
T4 sequence (P31652 whole entry, looked up): as the sequence (P31652 whole entry) above

[7] = target: T1, Sodium-dependent dopamine transporter; assay: Inhibition of [3H]DA uptake by rat striatal dopamine transporter
Outline: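 Rat striatal crude synaptosomes were prepared from male Sprague–Dawley rats by 0.32 M sucrose homogenisation and centrifugation at 800g then 2000g. Each tube held 1.5 mg tissue, 0.5 nM [3H]dopamine and 10 μM pargyline in Krebs phosphate buffer, pH 7.4, with dextrose and ascorbate. Incubation was 3 min at 30 °C, followed by filtration and scintillation counting. Nonspecific uptake was defined with 1 μM mazindol. Three or four experiments were run in triplicate, and Ki was derived by Cheng–Prusoff.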

[8] = target: T3, Sodium-dependent serotonin transporter; assay: Inhibition of [3H]- 5-HT uptake in Serotonin transporter using serotonin uptake assay in rat midbrain tissue; format: tissue-based
Outline: as §1, with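 “Rat midbrain” for “Rat frontal cortex”, “at 1” for “at 10”, “final [3H]serotonin” for “final [3H]norepinephrine”, “μM citalopram.” for “μM desipramine.”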

[9] = target: T4, Monoamine transporters; serotonin & dopamine (Rattus norvegicus); assay: Ratio of IC50 value against 5-HT to that of DA transporters; format: protein assay
[10] = target: T3, Sodium-dependent serotonin transporter; assay: Ratio of Ki value towards Serotonin transporter to that of dopamine transporter
Outline: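 Rat [3H]uptake into crude synaptosomes in modified Krebs phosphate buffer, pH 7.4, with dextrose, ascorbic acid and 10 μM pargyline, 3 min at 30 °C, filtered and scintillation counted. DA: male Sprague–Dawley striatum, 0.5 nM [3H]dopamine, 1 μM mazindol nonspecific. 5-HT: midbrain, 5 nM [3H]serotonin, 1 μM citalopram nonspecific. Ki by Cheng–Prusoff; 5-HT Ki/DA Ki; 3–4 experiments in triplicate.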

T2 sequence (Q9WTR4 whole entry): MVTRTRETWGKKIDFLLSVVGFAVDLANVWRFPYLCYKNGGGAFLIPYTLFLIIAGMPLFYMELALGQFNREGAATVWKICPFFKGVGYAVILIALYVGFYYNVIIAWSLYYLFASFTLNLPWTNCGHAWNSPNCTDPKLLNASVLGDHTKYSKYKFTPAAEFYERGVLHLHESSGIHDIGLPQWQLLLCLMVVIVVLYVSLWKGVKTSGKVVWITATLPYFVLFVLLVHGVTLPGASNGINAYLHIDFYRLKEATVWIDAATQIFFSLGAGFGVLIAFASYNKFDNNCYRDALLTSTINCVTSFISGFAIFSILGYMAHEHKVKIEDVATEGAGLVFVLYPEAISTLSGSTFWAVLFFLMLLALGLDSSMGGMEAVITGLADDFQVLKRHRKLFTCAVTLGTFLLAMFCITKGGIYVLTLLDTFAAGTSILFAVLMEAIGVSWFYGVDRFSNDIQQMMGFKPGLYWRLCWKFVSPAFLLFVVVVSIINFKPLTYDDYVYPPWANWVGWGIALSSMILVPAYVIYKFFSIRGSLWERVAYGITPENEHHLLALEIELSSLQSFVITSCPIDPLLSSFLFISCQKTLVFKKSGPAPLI
T1 sequence (P23977 whole entry): as the sequence (P23977 whole entry, looked up) above

With `CN1C2CCC1C(C(=O)Oc1ccccc1)C(c1ccc(I)cc1)C2` (configuration not stated) the IC50 [1] was 1.5 nM, the Ki [2] was 32.7 nM and the IC50 [3] was 3790 nM. The IC50 [4] was 184 nM, the Ratio [5] was 2580 and the Ratio [6] was 123. The Ki [7] was 6.85 nM and the Ki [8] was 51.6 nM.

`CN1C2CCC1C(C(=O)OC1CC1)C(c1ccc(I)cc1)C2` (configuration not stated) showed an IC50 [1] of 0.61 nM, an IC50 [3] of 102 nM and a Ratio [5] of 167. The Ratio [9] was 25.

`COC(=O)[C@H]1[C@@H](c2ccc(F)cc2)C[C@H]2CC[C@H]1N2C` showed a Ki [2] of 38.6 nM, an IC50 [4] of 692 nM and a Ki [8] of 101 nM.

Work on `CN1C2CCC1C(C(N)=O)C(c1ccc(Cl)cc1)C2` (configuration not stated) yielded an IC50 [1] of 11.5 nM, an IC50 [3] of 4270 nM and an IC50 [4] of 1620 nM. The Ratio [5] was 371 and the Ratio [9] was 141.

Compound `CN1C2CCC1C(C(=O)NCO)C(c1ccc(Cl)cc1)C2` (configuration not stated) has an IC50 [1] of 2.05 nM, an IC50 [3] of 144 nM and a Ratio [5] of 47. It also gave a Ratio [9] of 48.

`CC(C)OC(=O)C1C(c2ccc(I)cc2)CC2CCC1N2C` (configuration not stated) gave an IC50 [1] of 0.43 nM, a Ki [2] of 41.2 nM and an IC50 [3] of 285 nM. The IC50 [4] was 66.8 nM, the Ki [10] was 12.5 nM and the Ratio [5] was 662. For the same compound, the Ki [7] was 2.79 nM and the Ratio [9] was 155.

Compound `CN1C2CCC1C(C(=O)Oc1ccccc1)C(c1ccc(Cl)cc1)C2` (configuration not stated) has a Ki [2] of 242 nM, a Ratio [5] of 1490 and a Ratio [6] of 1180. For the same compound, the Ki [7] was 5.25 nM and the Ki [8] was 391 nM.

With `Cc1ccc(C2CC3CCC(C2C(N)=O)N3C)cc1` (configuration not stated) the IC50 [1] was 41.8 nM, the IC50 [3] was 4400 nM and the IC50 [4] was 6370 nM. It also gave a Ratio [5] of 105 and a Ratio [9] of 152.

Work on `CN1C2CCC1C(C(N)=O)C(OC(=O)c1ccccc1)C2` (configuration not stated) yielded an IC50 [1] of 753 nM, an IC50 [3] of 3980 nM and an IC50 [4] of 13700 nM. The Ratio [5] was 5.3 and the Ratio [9] was 18.

Work on `COC(=O)C1C(c2ccc(Cl)cc2)CC2CCC1N2C` (configuration not stated) yielded a Ki [7] of 3.68 nM and a Ki [8] of 5 nM.

Compound `CNC(=O)C1C(OC(=O)c2ccccc2)CC2CCC1N2C` (configuration not stated) has an IC50 [1] of 2420 nM, an IC50 [3] of 4210 nM and an IC50 [4] of 44800 nM. The Ratio [5] was 1.7 and the Ratio [9] was 18.

`COC(=O)C1C(c2ccc(I)cc2)CC2CCC1N2C` (configuration not stated) gave an IC50 [1] of 1.26 nM, a Ki [2] of 7.51 nM and an IC50 [3] of 36 nM. The Ratio [5] was 29, the Ratio [6] was 3.3 and the Ki [7] was 1.96 nM. It also gave a Ki [8] of 1.74 nM.

`Cc1ccc(C2CC3CCC(C2C(=O)OC(C)C)N3C)cc1` (configuration not stated) showed an IC50 [1] of 6.45 nM, a Ki [2] of 73.4 nM and an IC50 [3] of 1930 nM. For the same compound, the Ratio [5] was 299, the Ratio [6] was 59.9 and the Ki [7] was 15.3 nM. It also gave a Ratio [9] of 944.

For `Cc1ccc(C2CC3CCC(C2C(=O)Oc2ccccc2)N3C)cc1` (configuration not stated), the IC50 [1] was 3.26 nM, the Ki [2] was 278 nM and the IC50 [3] was 5830 nM. For the same compound, the Ratio [5] was 1790, the Ratio [6] was 7410 and the Ki [7] was 9.13 nM. It also gave a Ki [8] of 1540 nM.

Work on `CC(C)OC(=O)C1C(c2ccc(Cl)cc2)CC2CCC1N2C` (configuration not stated) yielded an IC50 [1] of 1.4 nM, a Ki [2] of 250 nM and an IC50 [3] of 778 nM. The Ratio [5] was 556, the Ratio [6] was 1000 and the Ki [7] was 6.04 nM. The Ki [8] was 129 nM.

`CN1C2CCC1C(C(=O)OC/C=C/c1ccccc1)C(OC(=O)c1ccccc1)C2` (configuration not stated) showed an IC50 [1] of 371 nM, an IC50 [3] of 68900 nM and an IC50 [4] of 368 nM. It also gave a Ratio [5] of 186 and a Ratio [9] of 1.
